# ChEMBL document CHEMBL4219244, “Blocking Alcoholic Steatosis in Mice with a Peripherally Restricted Purine Antagonist of the Type 1 Cannabinoid Receptor” (J Med Chem, 2018)
# Activity calls are given as the source filed them. The rule behind the calls is not given here.
# Assays:
# Cannabinoid receptor 2 = Cannabinoid receptor 2 (Homo sapiens, UniProt P34972); assay: Displacement of [3H]CP55940 from human CB2 expressed in CHOK1 cell membranes
# Cannabinoid receptor 1 = Cannabinoid receptor 1 (Homo sapiens, UniProt P21554); assay: Displacement of [3H]CP55940 from human CB1 expressed in CHOK1 cell membranes
# Sequence of Cannabinoid receptor 1 (P21554 whole entry): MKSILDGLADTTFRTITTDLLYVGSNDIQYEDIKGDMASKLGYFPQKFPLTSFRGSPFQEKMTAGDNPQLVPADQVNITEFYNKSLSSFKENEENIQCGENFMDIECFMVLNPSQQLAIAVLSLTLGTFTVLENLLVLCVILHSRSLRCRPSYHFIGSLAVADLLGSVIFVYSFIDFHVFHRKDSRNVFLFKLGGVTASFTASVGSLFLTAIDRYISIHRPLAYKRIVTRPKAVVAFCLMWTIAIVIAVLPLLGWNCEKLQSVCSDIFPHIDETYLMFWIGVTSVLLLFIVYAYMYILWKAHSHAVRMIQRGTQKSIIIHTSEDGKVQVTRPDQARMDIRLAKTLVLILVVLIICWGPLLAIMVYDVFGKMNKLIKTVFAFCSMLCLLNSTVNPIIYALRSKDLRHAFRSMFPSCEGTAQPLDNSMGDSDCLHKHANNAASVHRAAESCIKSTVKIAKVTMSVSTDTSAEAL
# Homo sapiens = organism: Homo sapiens; assay: Selectivity ratio of Ki for human CB2 to Ki for human CB1
# Summary of the method: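 Displacement of [3H]CP55940 binding to membranes from CHO cells overexpressing human CB1 or human CB2. Ki was determined at each receptor, and the ratio was taken as Ki(hCB2)/Ki(hCB1). Values are averages of three to six measurements.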
# Mus musculus [1] = assay: Suppression of CP55940-induced hypothermia in C57BL/6 mouse assessed as reduction in body temperature at 30 mg/kg, po administered via gavage pretreated for 30 mins followed by CP55940 addition measured at regular interval up to 4 hrs; type: ADME, organism-based; conditions: in vivo
# Summary of the method: (§1)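 Female C57BL6 mice, acclimated 2 weeks, given test agent or vehicle by oral gavage; after 30 min, CP55940 0.56 mg/kg ip in corn oil. Rectal temperature recorded at regular intervals up to 4 h. Six animals per group; means and standard deviations; two-way ANOVA versus vehicle.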
# [2] = Drug uptake in C57BL/6 mouse brain at 5 mg/kg, po after 0.6 to 24 hrs by LC-MS method; type: ADME, organism-based; conditions: in vivo
# [3] = Aqueous kinetic solubility of the compound in 10 mM phosphate buffer at pH 1.6 after 90 mins by LC/MS analysis; type: physicochemical; conditions: read-out: Kinetic_solubility
# Summary of the method: (§2)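 10 mM DMSO stocks diluted into 10 mM phosphate buffer (final DMSO 1%), shaken 90 min at room temperature, filtered through 0.4 μm plates. Filtrate concentration quantified by LC/MS against a six-point standard curve. Mean of three determinations.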
# [4] = Aqueous kinetic solubility of the compound in 10 mM phosphate buffer at pH 7.4 after 90 mins by LC/MS analysis; type: physicochemical; conditions: read-out: Kinetic_solubility; summary of the method: as §2
# [5] = Drug uptake in C57BL/6 mouse brain at 1.25 mg/kg, po bid administered via gavage treated for 7 days measured at 0.5 to 24 hrs post last dose; type: ADME, organism-based; conditions: in vivo
# Mus musculus [6] = assay: Anti-hepatic steatosis activity in alcohol-induced hepatic steatosis C57BL/6 mouse model assessed as reduction in hepatic lipid accumulation at 1.25 mg/kg, po bid administered via gavage treated for 2 weeks by oil red o-staining based histopathological assay; type: functional, organism-based
# Summary of the method: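 Female C57BL6 mice on Lieber-DeCarli liquid diet; ethanol raised progressively 1 to 5% (v/v) over 15 days, then 4 further weeks; pair-fed controls on control diet. Drug suspended in 0.5% sodium carboxymethylcellulose, 1% NMP, 0.3% Tween 80, given 1.25 mg/kg twice daily by gavage for last 2 weeks. Liver sections (10 μm, OCT) stained with Oil Red O; droplets counted in six grids per image; n = 6 per group; ANOVA.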
# Mus musculus [7] = assay: Suppression of CP55940-induced hypothermia in C57BL/6 mouse assessed as reduction in body temperature at 10 mg/kg, po administered via gavage pretreated for 30 mins followed by CP55940 addition measured at regular interval up to 4 hrs; type: ADME, organism-based; conditions: in vivo; summary of the method: as §1
# [8] = Drug uptake in alcohol-induced hepatic steatosis C57BL/6 mouse model brain at 1.25 mg/kg, po bid administered via gavage treated for 2 weeks measured at 16 hrs post last dose by LC-MS method; type: ADME, organism-based; conditions: in vivo
# Sequence of Cannabinoid receptor 2 (P34972 whole entry): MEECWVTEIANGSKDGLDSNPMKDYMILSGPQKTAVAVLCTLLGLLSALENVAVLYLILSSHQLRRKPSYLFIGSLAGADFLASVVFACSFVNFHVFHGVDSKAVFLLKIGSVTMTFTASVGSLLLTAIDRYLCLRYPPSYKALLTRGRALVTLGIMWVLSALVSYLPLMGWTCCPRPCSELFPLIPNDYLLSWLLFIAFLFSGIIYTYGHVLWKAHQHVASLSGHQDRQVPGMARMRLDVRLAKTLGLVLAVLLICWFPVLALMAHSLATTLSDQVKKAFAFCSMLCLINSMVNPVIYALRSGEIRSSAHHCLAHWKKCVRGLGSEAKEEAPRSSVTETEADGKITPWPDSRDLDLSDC
compound,measurement,setting,value
N#Cc1ccccc1N1CCN(c2ncnc3c2nc(-c2ccccc2Cl)n3-c2ccc(Cl)cc2)CC1,Ki,Cannabinoid receptor 2,> 10000 nM
N#CC(c1ccccc1)N1CCN(c2ncnc3c2nc(-c2ccccc2Cl)n3-c2ccc(Cl)cc2)CC1 (stereo not given),Ki,Cannabinoid receptor 1,7 nM
same,Ki,Cannabinoid receptor 2,460 nM
same,Ratio Ki,Homo sapiens,66
Clc1ccc(CN2CCN(c3ncnc4c3nc(-c3ccccc3Cl)n4-c3ccc(Cl)cc3)CC2)cc1,Ki,Cannabinoid receptor 2,> 10000 nM
Cc1ccccc1CN1CCN(c2ncnc3c2nc(-c2ccccc2Cl)n3-c2ccc(Cl)cc2)CC1,Ki,Cannabinoid receptor 2,4600 nM
Clc1ccc(-n2c(-c3ccccc3Cl)nc3c(N4CCN(c5ccccc5)CC4)ncnc32)cc1,Ki,Cannabinoid receptor 2,> 10000 nM
COc1ccc(N2CCN(c3ncnc4c3nc(-c3ccccc3Cl)n4-c3ccc(Cl)cc3)CC2)cc1,Ki,Cannabinoid receptor 2,> 10000 nM
Clc1ccc(-n2c(-c3ccccc3Cl)nc3c(N4CCN(CCc5ccncc5)CC4)ncnc32)cc1,Ki,Cannabinoid receptor 1,12 nM
same,Ki,Cannabinoid receptor 2,630 nM
same,Ratio Ki,Homo sapiens,52
N#Cc1ccc(N2CCN(c3ncnc4c3nc(-c3ccccc3Cl)n4-c3ccc(Cl)cc3)CC2)cc1,Ki,Cannabinoid receptor 2,> 10000 nM
CCNC1(C(N)=O)CCN(c2ncnc3c2nc(-c2ccccc2Cl)n3-c2ccc(Cl)cc2)CC1 [OTENABANT],Activity,Mus musculus [1],Toxic
Cc1c(C(=O)NN2CCCCC2)nn(-c2ccc(Cl)cc2Cl)c1-c1ccc(Cl)cc1 [RIMONABANT],Drug uptake,[2],Active
COc1ccccc1N1CCN(c2ncnc3c2nc(-c2ccccc2Cl)n3-c2ccc(Cl)cc2)CC1,Ki,Cannabinoid receptor 1,2 nM
same,Ki,Cannabinoid receptor 2,5000 nM
Clc1ccc(-n2c(-c3ccccc3Cl)nc3c(N4CCN(Cc5ccccc5)CC4)ncnc32)cc1,Ki,Cannabinoid receptor 1,4 nM
same,Ki,Cannabinoid receptor 2,430 nM
same,Ratio Ki,Homo sapiens,110
Cc1ccc(CN2CCN(c3ncnc4c3nc(-c3ccccc3Cl)n4-c3ccc(Cl)cc3)CC2)cc1,Ki,Cannabinoid receptor 2,> 10000 nM
Clc1ccc(-n2c(-c3ccccc3Cl)nc3c(N4CCN(Cc5ccccc5Cl)CC4)ncnc32)cc1,solubility kinetic at […],[3],> 200 µM
same,solubility kinetic at […],[4],< 0.4 µM
same,Drug uptake,[5],Not Active
same,Activity,Mus musculus [6],Active
same,Activity,Mus musculus [7],Non-Toxic
same,Drug uptake,[8],Not Active
COc1ccc(CN2CCN(c3ncnc4c3nc(-c3ccccc3Cl)n4-c3ccc(Cl)cc3)CC2)cc1,Ki,Cannabinoid receptor 2,> 10000 nM
Oc1cccc(N2CCN(c3ncnc4c3nc(-c3ccccc3Cl)n4-c3ccc(Cl)cc3)CC2)c1,Ki,Cannabinoid receptor 1,25 nM
same,Ki,Cannabinoid receptor 2,> 10000 nM
FC(F)(F)Oc1ccccc1CN1CCN(c2ncnc3c2nc(-c2ccccc2Cl)n3-c2ccc(Cl)cc2)CC1,Ki,Cannabinoid receptor 2,> 10000 nM
